Source: PubChem
T cruzi growth-1: blocks T. cruzi growth in NIH3T3 culture; T. cruzi beta-gal in NIH3T3, GalScreen luminescence, 90 h; inhibition, % at 8.34 µM; 77,000 compounds, 5.9% hits; AID 624255;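 active = mean inhibition above about 93%, with at least 55% of replicates each passing it, limit read from the data, passing the limit was not always enough; inconclusive = only one of those two conditions holds; inactive = neither condition holds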
GASC1 inh: inhibitors of human demethylase GASC-1 KDM4C; inhibition, % at 12.5 µM; 96,000 compounds, 0.15% hits; GST-KDM4C 2-372, H3K9me3 peptide, LANCE TR-FRET; Q9H3R0;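 active = mean replicate inhibition above about 25%, with at least 55% of replicates also reaching it, limit read from the data, passing the limit was not always enough; inconclusive = only one of those two conditions met; inactive = neither condition met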
Target sequence (Q9H3R0 2-372 limits assumed): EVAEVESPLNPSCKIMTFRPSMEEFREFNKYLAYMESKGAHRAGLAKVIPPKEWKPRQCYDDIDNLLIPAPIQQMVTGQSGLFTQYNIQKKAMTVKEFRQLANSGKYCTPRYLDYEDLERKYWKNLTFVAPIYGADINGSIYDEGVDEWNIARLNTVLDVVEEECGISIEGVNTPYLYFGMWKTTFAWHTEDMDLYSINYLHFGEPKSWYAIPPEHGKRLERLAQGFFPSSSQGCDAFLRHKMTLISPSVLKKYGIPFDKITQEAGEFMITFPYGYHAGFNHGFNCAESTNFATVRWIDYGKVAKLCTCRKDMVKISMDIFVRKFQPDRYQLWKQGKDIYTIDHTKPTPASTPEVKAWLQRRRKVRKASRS
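System – N-terminal GST-fused human GASC-1 (KDM4C) fragment, residues 2-372 · Input – enzyme final amount 10 nM · Technique – LANCE TR-FRET, Eu antibody, ULight-streptavidin, EDTA, ex 340 nm, em 618/671 nm · Medium – HEPES buffer, pH 7.5, plus ascorbate · Incubation – enzyme reaction 30 min, then detection 60 min, both room temperature · Reagent – H3K9me3 peptide with Fe(II)/2OG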
IDH1 mut inh: inhibitors of human IDH1 R132H. O75874. 70,000 compounds, 0.18% hits. inhibition, % at 10 µM. IDH1 R132H reductase, diaphorase/resazurin fluorescence, 60 min; in the data active = inhibition above about 34%; inconclusive = no clear call, values can overlap the other calls; inactive = below about 11%
Pf Dd2 growth: P. falciparum Dd2 growth inhibition. AID 1159554. 94,000 compounds, 2.3% hits. SYBR Green, 72 h; hits give low values. activity change, % at 10 µM; in the data active = activity change below about -80%; inconclusive = no clear call, values can overlap the other calls
T cruzi growth-2: blocks T. cruzi growth in NIH3T3 host cells; shares compounds with T cruzi growth-1; inhibition, % at 8.35 µM; 5,600 compounds, 72% hits; T. cruzi beta-gal in NIH3T3, GalScreen luminescence, 90 h;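 active = mean replicate inhibition above about 95% and at least 55% of replicates individually reaching it, limit read from the data; inconclusive = only one of the two criteria is met; inactive = neither criterion is met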
T cruzi growth-3: inhibitors of T. cruzi proliferation. shares compounds with T cruzi growth-1. T. cruzi beta-gal in NIH3T3, GalScreen luminescence, 90 h. inhibition, % at 2.09 µM. 5,600 compounds, 21% hits. AID 651740;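 active = mean inhibition above about 95%, with at least 55% of replicates also reaching it, limit read from the data; inconclusive = meets just one of the two conditions; inactive = meets neither condition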
3T3 cytotox: NIH/3T3 (mouse) viability loss | shares compounds with T cruzi growth-1 | cytotoxicity (signal decrease), % at 8.35 µM | NIH/3T3 viability, CellTiter-Glo ATP luminescence, 90 h | AID 651742 | 5,600 compounds, 14% hits;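 active = mean signal decrease across replicates above about 35% based on untreated-well scatter, with enough replicates individually passing, limit read from the data; inconclusive = no rule stated though some were filed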
3T3 cytotox 2: kills mouse NIH/3T3 fibroblasts. 5,600 compounds, 56% hits. inhibition, % at 24.9 µM. NIH/3T3 viability, CellTiter-Glo ATP luminescence, 90 h. shares compounds with T cruzi growth-1. AID 651744;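 active = mean loss of cell viability signal at or above a set limit, and enough replicates individually reaching it; inconclusive = meets only the mean limit or only the replicate share; inactive = meets neither condition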
Each line names hits and unclear results; the compound was inactive in the other large screens (follow-up assays come after a bar, where shown). Hits are enriched below; roughly 5.9% of the tested compounds scored in any of these assays.

C[C@@H]1CN([C@@H](C)CO)C(=O)c2cc(-c3ccc(F)cc3)cnc2O[C@H]1CN(C)C(=O)Nc1ccccc1F	none
C[C@@H]1CCCCO[C@H](CN(C)C(=O)c2ccccc2)[C@@H](C)CN([C@H](C)CO)C(=O)c2cc(NC(=O)Nc3ccc(C(F)(F)F)cc3)ccc2O1	T cruzi growth-1 inconclusive | T cruzi growth-2 106 | T cruzi growth-3 inactive | 3T3 cytotox inactive | 3T3 cytotox 2 33
COc1ccc(S(=O)(=O)N(C)C[C@H]2Oc3ccc(NC(=O)Nc4ccc(F)cc4)cc3CC(=O)N([C@H](C)CO)C[C@@H]2C)cc1	none
C[C@H](CO)N1C[C@H](C)[C@@H](CN(C)C(=O)Nc2ccc(C(F)(F)F)cc2)Oc2ncc(C3=CCCC3)cc2C1=O	T cruzi growth-1 102 (no result: IDH1 mut inh) | T cruzi growth-2 103 | T cruzi growth-3 inactive | 3T3 cytotox inactive | 3T3 cytotox 2 74
CN(C)C(=O)c1ccc(-c2ccc([C@@H]3[C@@H](CO)N(C(=O)C4CCC4)[C@H]3C#N)cc2)cc1	none (no result: IDH1 mut inh)
COc1cccc(S(=O)(=O)Nc2ccc3c(c2)[C@@H]2C[C@@H](CC(=O)NCc4ccc(Cl)cc4)O[C@@H](CO)[C@@H]2O3)c1	none
C[C@H]1CN([C@@H](C)CO)S(=O)(=O)c2ccc(C3=CCCC3)cc2O[C@@H]1CN(C)Cc1cccnc1	T cruzi growth-1 103 | T cruzi growth-2 105 | T cruzi growth-3 104 | 3T3 cytotox 55 | 3T3 cytotox 2 63
C[C@H](CO)N1C[C@H](C)[C@H](CN(C)S(=O)(=O)c2cccs2)Oc2ccc(NS(C)(=O)=O)cc2CC1=O	none
C[C@@H]1CN([C@H](C)CO)C(=O)c2cc(NC(=O)Nc3cccc4ccccc34)ccc2O[C@@H](C)CCCCO[C@H]1CN(C)Cc1ccncc1	T cruzi growth-1 99.7 (no result: IDH1 mut inh) | T cruzi growth-2 107.2 | T cruzi growth-3 inactive | 3T3 cytotox 36.3 | 3T3 cytotox 2 46.9
C[C@@H]1CN([C@@H](C)CO)S(=O)(=O)c2ccc(/C=C/c3ccccc3)cc2O[C@@H]1CN(C)Cc1cccnc1	T cruzi growth-1 88.3 | T cruzi growth-2 inactive | T cruzi growth-3 inactive | 3T3 cytotox 69.6 | 3T3 cytotox 2 94.5
COc1ccc(S(=O)(=O)N2C[C@@H](O)COC[C@@H]3O[C@H](CC(=O)NCc4ccc(Cl)c(Cl)c4)CC[C@H]32)cc1	T cruzi growth-1 143.0 (no result: IDH1 mut inh) | T cruzi growth-2 109.6 | T cruzi growth-3 inactive | 3T3 cytotox inconclusive | 3T3 cytotox 2 33.4
CC1(CCO[C@H]2O[C@H](CO)[C@@H](O)[C@H](O)[C@H]2O)CCC2C(=CCC3[C@]2(C)CCC[C@@]3(C)C(=O)O)C1 (some centres undefined)	none (no result: T cruzi growth-1, GASC1 inh, Pf Dd2 growth)
COc1ccc(C#Cc2ccc([C@H]3[C@H]4CN(C(=O)Nc5ccccc5)CCCCN4[C@H]3CO)cc2)cc1	T cruzi growth-1 119.0 (no result: IDH1 mut inh) | T cruzi growth-2 108.0 | T cruzi growth-3 inactive | 3T3 cytotox inactive | 3T3 cytotox 2 inactive
CN(C)C(=O)c1ccc(-c2ccc([C@H]3[C@@H](CO)N4CCCCN(S(C)(=O)=O)C[C@@H]34)cc2)cc1	T cruzi growth-1 98.2 (no result: IDH1 mut inh) | T cruzi growth-2 inactive | T cruzi growth-3 inactive | 3T3 cytotox inactive | 3T3 cytotox 2 inactive
CCCC#Cc1ccc2c(c1)O[C@@H](CN(C)CC1CCOCC1)[C@H](C)CN([C@@H](C)CO)S2(=O)=O	none (no result: T cruzi growth-1)
CN(C)CC(=O)N1[C@@H]2Cn3c(ccc(-c4cccnc4)c3=O)[C@H]1[C@@H](C(=O)NC1CCC1)[C@@H]2CO	none (no result: IDH1 mut inh, Pf Dd2 growth)
